Data from ChEMBL document CHEMBL3588772, “Synthesis, anti-mycobacterial activity and DNA sequence-selectivity of a library of biaryl-motifs containing polyamides” (Bioorg Med Chem, 2015).
Converted amounts (≈) assume the structure as drawn.

Tested on: Mycobacterium tuberculosis
Assay: Antimycobacterial activity against Mycobacterium bovis BCG after 7 days
Assay type: functional
Details: variant bovis BCG, 168 h
Summary of the method: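 HT-SPOTi agar growth inhibition in 96-well format. Serially diluted DMSO solutions were mixed into Middlebrook 7H10 agar (kept at 55 °C) with 0.05% glycerol and 10% OADC. Controls were DMSO-only wells and isoniazid. Each well received 2×10³ CFU of culture (pre-grown rolling at 2 rpm or standing, 37 °C). Plates ran 7 days at 37 °C. MIC = lowest concentration with no visible growth.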

With `CC(=O)Nc1ccc(-c2csc(C(=O)Nc3cc(C(=O)Nc4cc(C(=O)NCCCN(C)C)n(C)c4)n(C)c3)c2)cc1` as the molecule, how does the MIC read?
Its MIC is 125 µg/mL (≈ 212 µM).

How did the MIC turn out when `CC(=O)Nc1ccc(-c2ccc(C(=O)Nc3cc(C(=O)Nc4cc(C(=O)NCCCN(C)C)n(C)c4)n(C)c3)o2)cc1` was run?
The MIC was 125 µg/mL (≈ 218 µM).

With `CC(=O)Nc1cccc(-c2ccc(C(=O)Nc3cc(C(=O)Nc4cc(C(=O)NCCCN(C)C)n(C)c4)n(C)c3)o2)c1` as the molecule, how does the MIC read?
Its MIC is 125 µg/mL (≈ 218 µM).

How did the MIC turn out when `CC(=O)Nc1ccc(-c2cc(C(=O)Nc3cc(C(=O)Nc4cc(C(=O)NCCCN(C)C)n(C)c4)n(C)c3)n(C)c2)cc1` was run?
The MIC was 125 µg/mL (≈ 213 µM).

Which MIC does the source give for `Cc1nc(-c2ccsc2)sc1C(=O)Nc1cc(C(=O)Nc2cc(C(=O)NCCCN(C)C)n(C)c2)n(C)c1` here?
The MIC was 125 µg/mL (≈ 226 µM).

For `Cc1nc(-c2cnn(C)c2)sc1C(=O)Nc1cc(C(=O)Nc2cc(C(=O)NCCCN(C)C)n(C)c2)n(C)c1`, which MIC is on record?
Its MIC is 62.5 µg/mL (≈ 113 µM).

With `NNC(=O)c1ccncc1` [ISONIAZID] as the molecule, how does the MIC read?
The MIC was 0.05 µg/mL (≈ 0.365 µM).

With `CO[C@H]1/C=C/O[C@@]2(C)Oc3c(C)c(O)c4c(O)c(c(/C=N/N5CCN(C)CC5)c(O)c4c3C2=O)NC(=O)/C(C)=C\C=C\[C@H](C)[C@H](O)[C@@H](C)[C@@H](O)[C@@H](C)[C@H](OC(C)=O)[C@@H]1C` [RIFAMPIN] as the molecule, how does the MIC read?
Its MIC is 0.05 µg/mL (≈ 0.0608 µM).

With `Cn1cc(NC(=O)c2cc(NC(=O)c3cc(NC=O)cn3C)cn2C)cc1C(=O)NCCC(=N)N` [STALLIMYCIN] as the molecule, how does the MIC read?
The MIC was 1.95 µg/mL (≈ 4.05 µM).
